Results collected from several papers.
Protocols differ between the studies behind these lines.
Target: Calcium/calmodulin-dependent protein kinase type II subunit delta (CAMK2D, Homo sapiens, UniProt Q13557)

| SMILES | test | conditions | remaining binding [%] |
| --- | --- | --- | --- |
| FC(F)(F)Oc1cccc(-c2cnc3ccc(-c4ccncc4)nn23)c1 | cell-free assay, competition with immobilised ligand | 5 µM | 33 |
| O=c1nc(-c2ccccn2)sc2ccccc12 | cell-free assay, competition with immobilised ligand | 1 µM | 90 |
| c1cncc(-c2cccc(Nc3nccc(NC4CCCCC4)n3)c2)c1 | binding, competition with immobilised ligand | 10 µM | 92 |
| O=C(c1ccc(Nc2ncc(Cl)c(-c3cc4ccccc4s3)n2)cc1)N1CCC(N2CCCC2)CC1 | binding, competition with immobilised ligand | 1 µM | 80 |
| CNC(=O)Nc1ccc2c(c1)CC[C@@]21OC(=O)N(CC(=O)N(Cc2ccc(F)cc2)[C@@H](C)C(F)(F)F)C1=O | cell-free assay, competition with immobilised ligand | 1 µM | 91 |
| C[C@@H]1CCN(c2nccc(-c3cnn4ncccc34)n2)C1 | binding | 1 µM | 100 |
| CCc1ccccc1C(=O)Nc1n[nH]c2c(C)c(F)c(C3C(C#N)=C(C)N(C)C(C)=C3C#N)cc12 | cell-free assay, competition with immobilised ligand | 1 µM | 78 |
| C[C@@H](c1ccc(-n2cnc3c(N)ncnc32)cc1)N1CCc2nn(C)c(Cc3ccccc3)c2C1=O | binding, competition with immobilised ligand | 0.1 µM | 93 |
| CN(C)c1nccc(-c2cnc3ncccn23)n1 | binding | 1 µM | 100 |
| O=C(c1ccc(Nc2nccc(-c3cc4ccccc4s3)n2)cc1)N1CCC(N2CCCC2)CC1 | binding, competition with immobilised ligand | 1 µM | 81 |
| O=C(NCC1CCOCC1)c1n[nH]cc1NC(=O)c1c(F)cccc1F | binding, competition with immobilised ligand | 1 µM | 89 |
| F[C@@H]1CCN(c2nccc(-c3cnn4ncccc34)n2)C1 | binding | 1 µM | 100 |
| CNC(=O)[C@@H]1CC[C@@H](n2c(-c3ccc4cnccc4c3)nc3ccc(C(=O)NCc4cccc(C(N)=O)c4)cc32)C1 | binding, competition with immobilised ligand | 1 µM | 87 |
| CC1CCCN1c1nccc(-c2cnn3ncccc23)n1 (stereo not shown) | binding | 1 µM | 100 |
| Cn1nc(C(F)(F)F)cc1-c1cnc(N2CCc3cc(S(=O)(=O)Nc4c(F)cc(Cl)cc4F)cc(N4CCCC4=O)c32)nc1 | cell-free assay, competition with immobilised ligand | 1 µM | 99 |
| C=CC(=O)N1CCC(C(=O)NCC(=O)N2CCN(c3nc(-c4cnc(N)nc4C(F)F)nc(N4CCOCC4)n3)CC2)CC1 | binding, competition with immobilised ligand | 1 µM | 100 |
| N[C@H]1CCN(c2nccc(-c3cnn4ncccc34)n2)C1 | binding | 1 µM | 100 |
| CCS(=O)(=O)c1cc2cc(C[C@@](O)(CC(C)(C)c3ccc(F)cc3C(N)=O)C(F)(F)F)[nH]c2cn1 | cell-free assay, competition with immobilised ligand | 1 µM | 81 |
| CN(c1nccc(-c2cnn3ncccc23)n1)C1CC1 | binding | 1 µM | 100 |
| O=C(NCCCN1CCOCC1)c1ccc(Nc2nccc(-c3cc4ccccc4s3)n2)cc1 | binding, competition with immobilised ligand | 1 µM | 86 |
| COc1cc(-c2cn(C3CCc4ccccc4N(CC(F)(F)F)C3=O)nn2)ccc1-n1ccc(C)n1 (stereo not shown) | cell-free assay, competition with immobilised ligand | 1 µM | 100 |
| CN(CCCC(F)(F)F)c1nccc(-c2cnn3ncccc23)n1 | binding | 1 µM | 100 |
